pIC50: −log10 of the molar value.
Target: not listed separately
Test: Inhibition of bovine NADH-ubiquinone oxidoreductase
Set-up: species or system Bos taurus
Conditions: not given
Summary of the method: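 Bovine heart electron transport particles (inverted inner mitochondrial membrane vesicles, 40 µg protein) preincubated with compound 5 min at 25 °C in 50 mM phosphate pH 7.4, 250 mM sucrose. NADH added (28 µM final); activity followed as A340 loss over 3 min. IC50 from three experiments.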

| pIC50 | Structure (SMILES) |
| --- | --- |
| 5.31 | CC1(C)C=Cc2c(ccc(C(=O)/C=C/c3ccc(O)cc3)c2O)O1 |
| 5.70 | COc1ccc([C@@H]2CC(=O)c3c(O)c(CC=C(C)C)c4c(c3O2)C=CC(C)(C)O4)cc1O |
| 5.68 | COc1ccc([C@@H]2CC(=O)c3c(O)c(CC=C(C)C)c4c(c3O2)C=CC(C)(C)O4)cc1OC |
| 5.31 | COc1cc(/C=C/c2ccc3c(c2)OC(C)(C)C=C3)cc(OC)c1OC |
| 5.32 | COc1cc(/C=C/C(=O)c2ccc3c(c2O)C=CC(C)(C)O3)ccc1O |
| 5.28 | COc1cc(/C=C/c2ccc(O)cc2)cc2c1C=CC(C)(C)O2 |
| 5.09 | COc1cc(/C=C/c2cc(OC)c3c(c2)OC(C)(C)C=C3)ccc1O |
| 6.17 | COc1cc([C@@H]2CC(=O)c3c(O)c(CC=C(C)C)c4c(c3O2)C=CC(C)(C)O4)ccc1O |
| 5.59 | COc1ccc([C@@H]2CC(=O)c3cc(CC=C(C)C)c4c(c3O2)C=CC(C)(C)O4)cc1OC |
| < 4.52 | COc1cc(OC)c(-c2coc3c4c(ccc3c2=O)OC(C)(C)[C@@H](O)[C@H]4O)cc1OC (relative stereo) |
| 4.46 | O=c1c(-c2ccc(O)cc2)coc2cc(O)cc(O)c12 [GENISTEIN] |
| 4.59 | Oc1ccc(/C=C/c2cc(O)cc(O)c2)cc1 [RESVERATROL] |

Test system: MCF7
Test: Cytotoxicity against human MCF7 cells after 72 hrs
Format: functional, cell-based
Conditions: MCF7, 72 h
Summary of the method: (§1)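 Test compound added to cultured cells, 72 h incubation, then viability read by MTT (3-(4,5-dimethylthiazol-2-yl)-2,5-diphenyltetrazolium bromide) reduction. IC50 derived from eight replicates per assay.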

| Structure (SMILES) | pIC50 |
| --- | --- |
| CC1(C)C=Cc2c(ccc(C(=O)/C=C/c3ccc(O)cc3)c2O)O1 | 4.57 |
| COc1ccc([C@@H]2CC(=O)c3c(O)c(CC=C(C)C)c4c(c3O2)C=CC(C)(C)O4)cc1O | 5.16 |
| COc1ccc([C@@H]2CC(=O)c3c(O)c(CC=C(C)C)c4c(c3O2)C=CC(C)(C)O4)cc1OC | 5.18 |
| COc1cc(/C=C/c2ccc3c(c2)OC(C)(C)C=C3)cc(OC)c1OC | 4.62 |
| COc1cc(/C=C/C(=O)c2ccc3c(c2O)C=CC(C)(C)O3)ccc1O | 5.00 |
| COc1cc(/C=C/c2ccc(O)cc2)cc2c1C=CC(C)(C)O2 | < 4.52 |
| COc1cc(/C=C/c2cc(OC)c3c(c2)OC(C)(C)C=C3)ccc1O | < 4.52 |
| COc1cc([C@@H]2CC(=O)c3c(O)c(CC=C(C)C)c4c(c3O2)C=CC(C)(C)O4)ccc1O | 5.52 |
| COc1ccc([C@@H]2CC(=O)c3cc(CC=C(C)C)c4c(c3O2)C=CC(C)(C)O4)cc1OC | 5.24 |
| COc1cc(OC)c(-c2coc3c4c(ccc3c2=O)OC(C)(C)[C@@H](O)[C@H]4O)cc1OC (relative stereo) | < 4.52 |
| O=c1c(-c2ccc(O)cc2)coc2cc(O)cc(O)c12 [GENISTEIN] | < 4.52 |
| Oc1ccc(/C=C/c2cc(O)cc(O)c2)cc1 [RESVERATROL] | < 4.52 |

Test system: not listed separately
Test: Cytotoxicity against mouse Hepa1clc7 cells after 72 hrs
Format: functional, cell-based
Conditions: not given
Summary of the method: as §1

| Structure (SMILES) | pIC50 |
| --- | --- |
| CC1(C)C=Cc2c(ccc(C(=O)/C=C/c3ccc(O)cc3)c2O)O1 | 5.00 |
| COc1ccc([C@@H]2CC(=O)c3c(O)c(CC=C(C)C)c4c(c3O2)C=CC(C)(C)O4)cc1O | 5.41 |
| COc1ccc([C@@H]2CC(=O)c3c(O)c(CC=C(C)C)c4c(c3O2)C=CC(C)(C)O4)cc1OC | 5.07 |
| COc1cc(/C=C/c2ccc3c(c2)OC(C)(C)C=C3)cc(OC)c1OC | 5.15 |
| COc1cc(/C=C/C(=O)c2ccc3c(c2O)C=CC(C)(C)O3)ccc1O | 5.23 |
| COc1cc(/C=C/c2ccc(O)cc2)cc2c1C=CC(C)(C)O2 | 5.07 |
| COc1cc(/C=C/c2cc(OC)c3c(c2)OC(C)(C)C=C3)ccc1O | 4.89 |
| COc1cc([C@@H]2CC(=O)c3c(O)c(CC=C(C)C)c4c(c3O2)C=CC(C)(C)O4)ccc1O | 5.46 |
| COc1ccc([C@@H]2CC(=O)c3cc(CC=C(C)C)c4c(c3O2)C=CC(C)(C)O4)cc1OC | 5.29 |
| COc1cc(OC)c(-c2coc3c4c(ccc3c2=O)OC(C)(C)[C@@H](O)[C@H]4O)cc1OC (relative stereo) | < 4.52 |
| O=c1c(-c2ccc(O)cc2)coc2cc(O)cc(O)c12 [GENISTEIN] | 4.96 |
| Oc1ccc(/C=C/c2cc(O)cc(O)c2)cc1 [RESVERATROL] | 4.96 |
